Laboratory results reported in ChEMBL document CHEMBL1139917, “Synthesis of isoquinuclidine analogs of chloroquine: antimalarial and antileishmanial activity” (Bioorg Med Chem, 2007).
Converted amounts (≈) assume the structure as drawn.

How the values were obtained:
[1] = test system: Leishmania donovani; assay: Antileishmanial activity against Leishmania donovani promastigotes after 72 hrs by Alamar blue assay; format: functional, organism-based
Outline: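 Leishmania donovani promastigote culture at 2 × 10⁶ cells/mL, 96-well format; compounds diluted in DMSO. Incubation 72 h at 26 °C. Growth read by Alamar blue adapted to fluorometric readout. Pentamidine and amphotericin B as standard agents. IC50 computed from growth inhibition curve.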

[2] = test system: Vero; assay: Cytotoxicity against Vero cells by neutral red assay; format: cell-based; settings: chlorocebus sabaeus
Outline: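 VERO (monkey kidney fibroblast) cells tested in parallel with the antiparasitic assays. Viability read by Neutral Red assay. IC50 computed from growth inhibition curve.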

[3] = test system: Plasmodium falciparum; assay: Antimalarial activity against chloroquine-resistant Plasmodium falciparum W2; format: functional, organism-based
Outline: (§1)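 P. falciparum D6 (Sierra Leone, chloroquine-sensitive) and W2 (Indochina, chloroquine-resistant) clones were kept in type A human RBCs and subcultured daily. The assay used infected-cell suspensions at 2% parasitemia and 2% hematocrit in 96-well microplates, run in duplicate across several concentrations. IC50 was taken from dose curves. Artemisinin and chloroquine served as drug controls, with DMSO as vehicle control.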

[4] = Selectivity index, ratio of IC50 for Vero cells to IC50 for chloroquine-sensitive Plasmodium falciparum D6; format: functional
Outline: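 Ratio of Vero cell cytotoxicity (Neutral Red, run in parallel) to activity against P. falciparum D6 (Sierra Leone, chloroquine-sensitive). Parasite assay: D6 grown in type A human RBCs, subcultured daily; infected cells at 2% parasitemia, 2% hematocrit in 96-well plates; duplicate wells at several concentrations. IC50 from dose curves; DMSO vehicle control.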

[5] = test system: Plasmodium falciparum; assay: Antimalarial activity against chloroquine-sensitive Plasmodium falciparum D6; format: functional, organism-based; outline: as §1
[6] = Selectivity index, ratio of IC50 for Vero cells to IC50 for chloroquine-resistant Plasmodium falciparum W2; format: functional
Outline: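 Vero (monkey kidney fibroblast) cytotoxicity was run in parallel with the P. falciparum W2 assay using the Neutral Red assay, with IC50 taken from growth inhibition curves. The selectivity index is the Vero IC50 divided by the W2 IC50.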

SMILES: CN(C)CC1CC2CCC1N(c1ccnc3cc(Cl)ccc13)C2 (stereo not drawn)
- IC50 [1]: 1.9 µg/mL (≈ 5.76 µM)
- IC90 [1]: 6 µg/mL (≈ 18.2 µM)
- Activity [2]: Non-toxic
- IC50 [3]: 0.018 µg/mL (≈ 0.0546 µM)
- Ratio IC50 [4]: >396.7
- IC50 [5]: 0.012 µg/mL (≈ 0.0364 µM)
- Ratio IC50 [6]: >264.4

SMILES: NCC1CC2CCC1N(c1ccnc3cc(Cl)ccc13)C2 (stereo not drawn)
- IC50 [1]: 4.2 µg/mL (≈ 13.9 µM)
- IC90 [1]: 20 µg/mL (≈ 66.3 µM)
- Activity [2]: Non-toxic
- IC50 [3]: 0.18 µg/mL (≈ 0.596 µM)
- Ratio IC50 [4]: >36.6
- IC50 [5]: 0.13 µg/mL (≈ 0.431 µM)
- Ratio IC50 [6]: >26.4

SMILES: CN1CC2CCC1C(CNc1ccnc3cc(Cl)ccc13)C2 (stereo not drawn)
- IC50 [1]: 3 µg/mL (≈ 9.5 µM)
- IC90 [1]: 6.5 µg/mL (≈ 20.6 µM)
- Activity [2]: Non-toxic
- IC50 [3]: 0.004 µg/mL (≈ 0.0127 µM)
- Ratio IC50 [4]: >1252.3
- IC50 [5]: 0.0038 µg/mL (≈ 0.012 µM)
- Ratio IC50 [6]: >1190

SMILES: N#CC1CC2CCC1N(c1ccnc3cc(Cl)ccc13)C2 (stereo not drawn)
- IC50 [1]: 16 µg/mL (≈ 53.7 µM)
- IC90 [1]: 33 µg/mL (≈ 111 µM)
- Activity [2]: Non-toxic
- IC50 [3]: 0.17 µg/mL (≈ 0.571 µM)
- Ratio IC50 [4]: >13.6
- IC50 [5]: 0.35 µg/mL (≈ 1.18 µM)
- Ratio IC50 [6]: >28

SMILES: CCNCC1CC2CCC1N(c1ccnc3cc(Cl)ccc13)C2 (stereo not drawn)
- IC50 [1]: 7.2 µg/mL (≈ 21.8 µM)
- IC90 [1]: 29 µg/mL (≈ 87.9 µM)
- Activity [2]: Non-toxic
- IC50 [3]: 0.11 µg/mL (≈ 0.333 µM)
- Ratio IC50 [4]: >17
- IC50 [5]: 0.28 µg/mL (≈ 0.849 µM)
- Ratio IC50 [6]: >43.2

SMILES: CCN(CC)CC1CC2CCC1N(c1ccnc3cc(Cl)ccc13)C2 (stereo not drawn)
- IC50 [1]: 3.8 µg/mL (≈ 10.6 µM)
- IC90 [1]: 8 µg/mL (≈ 22.4 µM)
- Activity [2]: Non-toxic
- IC50 [3]: 0.2 µg/mL (≈ 0.559 µM)
- Ratio IC50 [4]: >15.4
- IC50 [5]: 0.31 µg/mL (≈ 0.866 µM)
- Ratio IC50 [6]: >23.8

SMILES: C[C@@H]1[C@H](O)[C@@H](C)/C=C/C=C/C=C/C=C/C=C/C=C/C=C/[C@H](O[C@@H]2O[C@H](C)[C@@H](O)[C@H](N)[C@@H]2O)C[C@@H]2O[C@](O)(C[C@@H](O)C[C@@H](O)[C@H](O)CC[C@@H](O)C[C@@H](O)CC(=O)O[C@H]1C)C[C@H](O)[C@H]2C(=O)O [AMPHOTERICIN B]
- IC50 [1]: 0.18 µg/mL (≈ 0.195 µM)
- IC90 [1]: 1.8 µg/mL (≈ 1.95 µM)

SMILES: C[C@@H]1CC[C@H]2[C@@H](C)C(=O)O[C@@H]3O[C@@]4(C)CC[C@@H]1[C@]32OO4 [ARTEMISININ]
- IC50 [3]: 0.0018 µg/mL (≈ 0.00638 µM)
- IC50 [5]: 0.0036 µg/mL (≈ 0.0128 µM)

SMILES: N=C(N)c1ccc(OCCCCCOc2ccc(C(=N)N)cc2)cc1 [PENTAMIDINE]
- IC50 [1]: 2.8 µg/mL (≈ 8.22 µM)
- IC90 [1]: 10 µg/mL (≈ 29.4 µM)
